{"data": "Assay results from different studies", "target": "Dual specificity mitogen-activated protein kinase kinase 7 (MAP2K7, Homo sapiens, UniProt O14733)", "One construct used (O14733 1-419)": "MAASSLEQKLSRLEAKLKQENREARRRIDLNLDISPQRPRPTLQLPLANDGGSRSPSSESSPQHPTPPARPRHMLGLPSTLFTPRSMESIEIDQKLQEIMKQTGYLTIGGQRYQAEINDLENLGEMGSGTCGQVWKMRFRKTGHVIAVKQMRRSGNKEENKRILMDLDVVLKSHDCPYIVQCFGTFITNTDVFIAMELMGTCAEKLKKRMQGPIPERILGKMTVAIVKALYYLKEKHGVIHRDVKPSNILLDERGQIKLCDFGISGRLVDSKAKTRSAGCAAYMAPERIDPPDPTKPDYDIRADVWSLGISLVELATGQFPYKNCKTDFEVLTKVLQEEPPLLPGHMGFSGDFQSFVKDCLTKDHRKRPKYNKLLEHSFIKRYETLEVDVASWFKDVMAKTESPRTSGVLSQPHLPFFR", "note": "Each line is one published result; the experiments were not run side by side."}
{"Compound": "FC(F)(F)Oc1cccc(-c2cnc3ccc(-c4ccncc4)nn23)c1", "effect on": "cell-free assay", "technique": "competition with immobilised ligand", "concentration": "5 µM", "remaining binding": "96%"}
{"Compound": "Nc1ncc2c(n1)-c1c([nH]c3ccc(C#CC4CC4)cc13)CCCC2", "effect on": "binding", "technique": "competition with immobilised ligand", "concentration": "1 µM", "remaining binding": "100%"}
{"Compound": "C[C@@H]1CCN(c2nccc(-c3cnn4ncccc34)n2)C1", "effect on": "binding", "concentration": "1 µM", "remaining binding": "100%"}
{"Compound": "CC1=C(C#N)[C@@H](c2ccc3[nH]nc(C)c3c2)C(C#N)=C(c2ccc(Cl)cc2)N1", "effect on": "cell-free assay", "technique": "competition with immobilised ligand", "concentration": "1 µM", "remaining binding": "92.2%"}
{"Compound": "COc1cnc(Nc2cccc(S(N)(=O)=O)c2)nc1N1CCN(c2ccccc2)CC1", "effect on": "binding", "technique": "competition with immobilised ligand", "concentration": "1 µM", "remaining binding": "97%"}
{"Compound": "Cc1c(NC(=O)c2cc(C(N)=O)nc3cc(F)ccc23)c(C(F)(F)F)nn1Cc1ccc(C#N)cc1", "effect on": "cell-free assay", "technique": "competition with immobilised ligand", "concentration": "1 µM", "remaining binding": "79%"}
{"Compound": "O=C(c1ccc(Nc2ncc(Cl)c(-c3ccc(Cl)s3)n2)cc1)N1CCC(N2CCCC2)CC1", "effect on": "binding", "technique": "competition with immobilised ligand", "concentration": "1 µM", "remaining binding": "82%"}
{"Compound": "O=C(Nc1c[nH]nc1C(=O)NC1CCNCC1)c1cc(F)cc(F)c1", "effect on": "binding", "technique": "competition with immobilised ligand", "concentration": "1 µM", "remaining binding": "86%"}
{"Compound": "CN(C)c1nccc(-c2cnn3ncccc23)n1", "effect on": "binding", "concentration": "1 µM", "remaining binding": "100%"}
{"Compound": "COc1cnc(Nc2cccc(S(N)(=O)=O)c2)nc1N1CCN(c2ccccc2)C(=O)C1", "effect on": "binding", "technique": "competition with immobilised ligand", "concentration": "1 µM", "remaining binding": "92%"}
{"Compound": "O=S(=O)(NC1CCC(c2cc(F)ccc2F)(S(=O)(=O)c2ccc(Cl)cc2)CC1)C(F)(F)F (centres unmarked)", "effect on": "cell-free assay", "technique": "competition with immobilised ligand", "concentration": "1 µM", "remaining binding": "100%"}
{"Compound": "Cc1cnn2ncc(-c3ccnc(N(C)C)n3)c2c1", "effect on": "binding", "concentration": "1 µM", "remaining binding": "71%"}
{"Compound": "Cc1nc(N2CC[C@@H](O)C2)ncc1-c1cc(C(F)(F)F)cc2[nH]ncc12", "effect on": "binding", "technique": "competition with immobilised ligand", "concentration": "1 µM", "remaining binding": "64%"}
{"Compound": "CN(CCCC(F)(F)F)c1nccc(-c2cnn3ncccc23)n1", "effect on": "binding", "concentration": "1 µM", "remaining binding": "100%"}
{"Compound": "O=C(c1ccc(Nc2nccc(-c3cc4ccccc4s3)n2)cc1)N1CCC(N2CCCC2)CC1", "effect on": "binding", "technique": "competition with immobilised ligand", "concentration": "1 µM", "remaining binding": "26%"}
{"Compound": "COc1ccnn2ncc(-c3ccnc(N(C)C)n3)c12", "effect on": "binding", "concentration": "1 µM", "remaining binding": "73%"}
{"Compound": "COc1cccc(CNC(=O)c2nc3scc(COCc4ccc(C(=O)O)cc4)c3c(=O)[nH]2)c1", "effect on": "cell-free assay", "technique": "competition with immobilised ligand", "concentration": "1 µM", "remaining binding": "81.2%"}
{"Compound": "CN(c1nccc(-c2cnn3ncccc23)n1)C1CC1", "effect on": "binding", "concentration": "1 µM", "remaining binding": "100%"}
{"Compound": "Cc1nc(Cc2cccc(C(F)(F)F)c2)sc1-c1ccc(C(N)=O)nc1", "effect on": "cell-free assay", "technique": "competition with immobilised ligand", "concentration": "1 µM", "remaining binding": "100%"}
{"Compound": "O=C(NCCCN1CCOCC1)c1ccc(Nc2ncc(Cl)c(-c3ccc(Cl)s3)n2)cc1", "effect on": "binding", "technique": "competition with immobilised ligand", "concentration": "1 µM", "remaining binding": "87%"}
